ChEMBL document CHEMBL4689842, “EUbOPEN Chemogenomics Library wave 1” (2021)
“And” between values parts separate entries of the source, which are not always exact repeats. Equal entries are not always repeated.

System: Fibroblast
Test: Multiplex assay against human fibroblast
Assay type: toxicity, cell-based
Procedure, shortened: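 Cells stained live at seeding with Hoechst33342, BioTracker Green Microtubule Cytoskeleton Dye, MitoTracker Red and Annexin V Alexa Fluor 680 were imaged on a CQ1 microscope at 37°C and 5% CO2 after compound addition. Their classification by CellPathfinder machine-learning gating ran from Hoechst high-intensity objects versus normal cells, to healthy, pyknosed or fragmented nuclei among normal cells, to mitotic or apoptotic among pyknosed cells. Tubulin, mitochondrial-mass and membrane-permeability phenotypes are per cents of healthy-nucleus cells.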

[1] = 12 h, 1 µM, compound concentration 1 uM, replicate 1
[2] = 12 h, 1 µM, compound concentration 1 uM, replicate 2
[3] = 12 h, 10 µM, compound concentration 10 uM, replicate 1
[4] = 12 h, 10 µM, compound concentration 10 uM, replicate 2
[5] = 24 h, 1 µM, compound concentration 1 uM, replicate 1
[6] = 24 h, 1 µM, compound concentration 1 uM, replicate 2
[7] = 24 h, 10 µM, compound concentration 10 uM, replicate 1
[8] = 24 h, 10 µM, compound concentration 10 uM, replicate 2
[9] = 48 h, 1 µM, compound concentration 1 uM, replicate 1
[10] = 48 h, 1 µM, compound concentration 1 uM, replicate 2
[11] = 48 h, 10 µM, compound concentration 10 uM, replicate 1
[12] = 48 h, 10 µM, compound concentration 10 uM, replicate 2

For Nc1c(C(=O)NCc2ccc(C(=O)NCCCC3CCCCC3)cc2)cnn1-c1ccccc1 [SR-318], the “Population Apoptotic (%)” value [1] was 63% and 53% and 61%, the “Population Fragmented Nuclei (%)” value [1] was 20% and 26% and the “Population Healthy Nuclei (%)” value [1] was 41% and 34%. For the same compound, the “Population Hoechst High Intensity Objects (%)” value [1] was 10% and 11%, the “Population Membrane Permeable-Phenotype (%)” value [1] was 34% and 21% and 18% and the “Population Mitochondria Different-Phenotype (%)” value [1] was 6% and 7% and 9%. For the same compound, the “Population Mitotic Cells (%)” value [1] was 36% and 46% and 38%, the “Population Normal (%)” value [1] was 89% and 88% and the “Population Pyknosed Nuclei (%)” value [1] was 38% and 44%. For the same compound, the “Population Tubulin-Different-Phenotype (%)” value [1] was 46% and 39% and 51%, the “Total Cell Count” value [1] was 128 and 123 and 142 and the “Population Fragmented Nuclei (%)” value [2] was 9% and 5% and 3%. For the same compound, the “Population Healthy Nuclei (%)” value [2] was 83% and 75% and 91%, the “Population Membrane Permeable-Phenotype (%)” value [2] was 6% and 5% and the “Population Mitochondria Different-Phenotype (%)” value [2] was 8%. For the same compound, the “Population Mitotic Cells (%)” value [2] was 50% and 87% and 100%, the “Population Normal (%)” value [2] was 95% and 73% and 96% and the “Population Tubulin-Different-Phenotype (%)” value [2] was 19% and 25% and 11%. For the same compound, the “Total Cell Count” value [2] was 63 and 91 and 118, the “Population Apoptotic (%)” value [3] was 65% and 54% and 56% and the “Population Fragmented Nuclei (%)” value [3] was 20% and 24% and 14%. For the same compound, the “Population Healthy Nuclei (%)” value [3] was 29% and 33% and 37%, the “Population Hoechst High Intensity Objects (%)” value [3] was 8% and 10% and 20% and the “Population Mitochondria Different-Phenotype (%)” value [3] was 24% and 47% and 43%. For the same compound, the “Population Mitotic Cells (%)” value [3] was 34% and 45% and 43%, the “Population Normal (%)” value [3] was 91% and 89% and 79% and the “Population Pyknosed Nuclei (%)” value [3] was 50% and 42% and 47%. The “Population Tubulin-Different-Phenotype (%)” value [3] was 88% and 76% and 85%, the “Total Cell Count” value [3] was 94 and 140 and 136 and the “Population Apoptotic (%)” value [4] was 45% and 22% and 33%. For the same compound, the “Population Fragmented Nuclei (%)” value [4] was 17% and 15% and 12%, the “Population Healthy Nuclei (%)” value [4] was 69% and 58% and 72% and the “Population Mitochondria Different-Phenotype (%)” value [4] was 55% and 51% and 60%. The “Population Mitotic Cells (%)” value [4] was 54% and 77% and 66%, the “Population Normal (%)” value [4] was 92% and 98% and the “Population Pyknosed Nuclei (%)” value [4] was 13% and 25% and 15%. The “Population Tubulin-Different-Phenotype (%)” value [4] was 50% and 56% and 67%, the “Total Cell Count” value [4] was 71 and 90 and 91 and the “Population Apoptotic (%)” value [5] was 44% and 58% and 55%. The “Population Fragmented Nuclei (%)” value [5] was 17% and 19% and 22%, the “Population Healthy Nuclei (%)” value [5] was 46% and 43% and 44% and the “Population Hoechst High Intensity Objects (%)” value [5] was 8% and 6% and 10%. The “Population Membrane Permeable-Phenotype (%)” value [5] was 34% and 25% and 33%, the “Population Mitochondria Different-Phenotype (%)” value [5] was 6% and 4% and 12% and the “Population Mitotic Cells (%)” value [5] was 55% and 41% and 44%. The “Population Normal (%)” value [5] was 91% and 93% and 89%, the “Population Pyknosed Nuclei (%)” value [5] was 36% and 33% and the “Population Tubulin-Different-Phenotype (%)” value [5] was 44% and 31% and 60%. The “Total Cell Count” value [5] was 137 and 115 and 142, the “Population Apoptotic (%)” value [6] was 25% and the “Population Fragmented Nuclei (%)” value [6] was 6% and 3% and 4%. The “Population Healthy Nuclei (%)” value [6] was 80% and 84% and 75%, the “Population Membrane Permeable-Phenotype (%)” value [6] was 8% and 5% and the “Population Mitochondria Different-Phenotype (%)” value [6] was 13% and 7%. For the same compound, the “Population Mitotic Cells (%)” value [6] was 75%, the “Population Normal (%)” value [6] was 94% and 97% and 77% and the “Population Pyknosed Nuclei (%)” value [6] was 13% and 11% and 19%. The “Population Tubulin-Different-Phenotype (%)” value [6] was 22% and 14% and 23%, the “Total Cell Count” value [6] was 67 and 130 and 97 and the “Population Apoptotic (%)” value [7] was 66% and 45% and 56%. For the same compound, the “Population Fragmented Nuclei (%)” value [7] was 15% and 18% and 29%, the “Population Healthy Nuclei (%)” value [7] was 43% and 47% and 39% and the “Population Hoechst High Intensity Objects (%)” value [7] was 16% and 12% and 11%. For the same compound, the “Population Mitochondria Different-Phenotype (%)” value [7] was 31% and 48% and 42%, the “Population Mitotic Cells (%)” value [7] was 33% and 54% and 43% and the “Population Normal (%)” value [7] was 83% and 87% and 88%. For the same compound, the “Population Pyknosed Nuclei (%)” value [7] was 40% and 33% and 30%, the “Population Tubulin-Different-Phenotype (%)” value [7] was 76% and 87% and 86% and the “Total Cell Count” value [7] was 105 and 118 and 143. For the same compound, the “Population Apoptotic (%)” value [8] was 28% and 44% and 46%, the “Population Fragmented Nuclei (%)” value [8] was 13% and 17% and 14% and the “Population Healthy Nuclei (%)” value [8] was 65% and 62% and 66%. The “Population Membrane Permeable-Phenotype (%)” value [8] was 9% and 7% and 3%, the “Population Mitochondria Different-Phenotype (%)” value [8] was 58% and 57% and 66% and the “Population Mitotic Cells (%)” value [8] was 71% and 55% and 53%. The “Population Normal (%)” value [8] was 98% and 92%, the “Population Pyknosed Nuclei (%)” value [8] was 21% and 20% and 18% and the “Population Tubulin-Different-Phenotype (%)” value [8] was 41% and 30% and 61%. For the same compound, the “Total Cell Count” value [8] was 104 and 67 and 97, the “Population Apoptotic (%)” value [9] was 73% and 50% and 47% and the “Population Fragmented Nuclei (%)” value [9] was 32% and 28% and 24%. The “Population Healthy Nuclei (%)” value [9] was 43% and 48% and 60%, the “Population Hoechst High Intensity Objects (%)” value [9] was 14% and 12% and the “Population Membrane Permeable-Phenotype (%)” value [9] was 22% and 21% and 16%. The “Population Mitochondria Different-Phenotype (%)” value [9] was 2% and 7%, the “Population Mitotic Cells (%)” value [9] was 26% and 50% and 52% and the “Population Normal (%)” value [9] was 85% and 87%. For the same compound, the “Population Pyknosed Nuclei (%)” value [9] was 24% and 22% and 15%, the “Population Tubulin-Different-Phenotype (%)” value [9] was 20% and 37% and 36% and the “Total Cell Count” value [9] was 109 and 153 and 141. The “Population Apoptotic (%)” value [10] was 100% and 83%, the “Population Fragmented Nuclei (%)” value [10] was 22% and 27% and 14% and the “Population Healthy Nuclei (%)” value [10] was 73% and 71% and 81%. The “Population Hoechst High Intensity Objects (%)” value [10] was 16% and 13% and 11%, the “Population Membrane Permeable-Phenotype (%)” value [10] was 18% and 13% and the “Population Mitochondria Different-Phenotype (%)” value [10] was 5% and 4%. The “Population Mitotic Cells (%)” value [10] was 0% and 16%, the “Population Normal (%)” value [10] was 83% and 86% and 88% and the “Population Tubulin-Different-Phenotype (%)” value [10] was 28% and 40% and 26%. The “Total Cell Count” value [10] was 116 and 115 and 159, the “Population Apoptotic (%)” value [11] was 71% and 75% and 64% and the “Population Fragmented Nuclei (%)” value [11] was 36% and 33%. The “Population Healthy Nuclei (%)” value [11] was 43% and 45% and 41%, the “Population Hoechst High Intensity Objects (%)” value [11] was 20% and 19% and 17% and the “Population Membrane Permeable-Phenotype (%)” value [11] was 12% and 4% and 3%. For the same compound, the “Population Mitochondria Different-Phenotype (%)” value [11] was 40% and 45% and 36%, the “Population Mitotic Cells (%)” value [11] was 28% and 25% and 35% and the “Population Normal (%)” value [11] was 79% and 80% and 82%. For the same compound, the “Population Pyknosed Nuclei (%)” value [11] was 19% and 21% and 25%, the “Population Tubulin-Different-Phenotype (%)” value [11] was 81% and 83% and 82% and the “Total Cell Count” value [11] was 92 and 116 and 150. The “Population Fragmented Nuclei (%)” value [12] was 28% and 31% and 23%, the “Population Healthy Nuclei (%)” value [12] was 66% and 63% and 71% and the “Population Hoechst High Intensity Objects (%)” value [12] was 9% and 3%. For the same compound, the “Population Membrane Permeable-Phenotype (%)” value [12] was 9% and 6%, the “Population Mitochondria Different-Phenotype (%)” value [12] was 13% and 23% and 16% and the “Population Mitotic Cells (%)” value [12] was 83% and 50% and 85%. The “Population Normal (%)” value [12] was 90% and 96%, the “Population Pyknosed Nuclei (%)” value [12] was 5% and 4% and the “Population Tubulin-Different-Phenotype (%)” value [12] was 68% and 86%. For the same compound, the “Total Cell Count” value [12] was 121 and 148 and 157.
